The text below walks through data of ChEMBL document CHEMBL4680061, “Unveiling the active isomer of cycloalanopine, a cyclic opine from Lactobacillus rhamnosus LS8, through synthesis and analog production” (2020).

The test system of test [1] is Escherichia coli. Put plainly: Antibacterial activity against Escherichia coli ATCC 25922 assessed as bacterial growth inhibition after overnight incubation by spot-on-lawn assay. In kind it is functional. The procedure, abridged: (§1)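 Overnight cultures were grown in Luria broth at 37 °C and used to seed 5 mL soft agar (0.75%) in the same medium, poured over 1.5% hard agar. Compounds in MQ-H2O or DMSO were two-fold serially diluted from stock, and 10 µL of each was spotted. After drying, plates were incubated overnight at 37 °C. Growth inhibition at each spot was scored, and MIC was taken from triplicates.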

Test [2] has as its system Staphylococcus aureus. Put plainly: Antibacterial activity against Staphylococcus aureus ATCC 25923 assessed as bacterial growth inhibition after overnight incubation by spot-on-lawn assay. In kind it is functional. The procedure, abridged: (§2)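 Tryptic Soy Broth at 25 °C was used for culture and for the 0.75% soft-agar overlay, which was seeded from overnight cultures and poured onto 1.5% agar. Two-fold dilution series in MQ-H2O or DMSO were spotted (10 µL), dried, and incubated overnight at 25 °C. Growth inhibition at each spot was recorded, and MIC was derived from triplicate assays.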

Test [3] relates to Acinetobacter baumannii. The test is described as follows: Antibacterial activity against Acinetobacter baumannii ATCC 19606 assessed as bacterial growth inhibition after overnight incubation by spot-on-lawn assay. In kind it is functional. The following applies: ATCC 19606 = CIP 70.34 = JCM 6841. The procedure, abridged: as §1
The test system of test [4] is Enterococcus faecalis. The test is described as follows: Antibacterial activity against Enterococcus faecalis ATCC 7080 assessed as bacterial growth inhibition after overnight incubation by spot-on-lawn assay. It is filed as functional. The procedure, abridged: (§3)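 Lawns were prepared in All Purpose Tween medium at 25 °C: overnight cultures went into 5 mL soft agar (0.75%) poured onto 1.5% agar plates. Aqueous or DMSO solutions were two-fold serially diluted, and 10 µL aliquots were spotted and dried. Plates were incubated overnight at 25 °C. Inhibition was read at the spot locations, and MIC was based on triplicates.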

The subject of test [5] is Listeria monocytogenes. The test is described as follows: Antibacterial activity against Listeria monocytogenes ATCC 15313 assessed as bacterial growth inhibition after overnight incubation by spot-on-lawn assay. In kind it is functional. In outline:
as §3

Test [6] relates to Salmonella typhimurium. The test is described as follows: Antibacterial activity against Salmonella typhimurium ATCC 13311 assessed as bacterial growth inhibition after overnight incubation by spot-on-lawn assay. In kind it is functional, Salmonella enterica subsp. enterica serovar Typhimurium. The following applies: Salmonella enterica. In outline:
as §1

In test [7] the test system is Pseudomonas aeruginosa. The test is described as follows: Antibacterial activity against Pseudomonas aeruginosa ATCC 14207 assessed as bacterial growth inhibition after overnight incubation by spot-on-lawn assay. It is filed as functional. The procedure, abridged: as §1
The test system of test [8] is Pseudomonas aeruginosa. Put plainly: Antibacterial activity against Pseudomonas aeruginosa ATCC 14207 assessed as bacterial growth inhibition at 250 mg/ml after overnight incubation by spot-on-lawn assay. In kind it is functional, organism-based. The procedure, abridged: as §1
For test [9], the system named is Listeria monocytogenes. The test is described as follows: Antibacterial activity against Listeria monocytogenes ATCC 15313 assessed as bacterial growth inhibition at 250 mg/ml after overnight incubation by spot-on-lawn assay. It is filed as functional, organism-based. The procedure, abridged:
as §3

In test [10] the test system is Enterococcus faecalis. The test is described as follows: Antibacterial activity against Enterococcus faecalis ATCC 7080 assessed as bacterial growth inhibition at 250 mg/ml after overnight incubation by spot-on-lawn assay. In kind it is functional, organism-based. The procedure, abridged:
as §3

The subject of test [11] is Staphylococcus aureus. The test is described as follows: Antibacterial activity against Staphylococcus aureus ATCC 25923 assessed as bacterial growth inhibition at 250 mg/ml after overnight incubation by spot-on-lawn assay. It is filed as functional, organism-based. In outline: as §2
Test [12] deals with Salmonella typhimurium. The test is described as follows: Antibacterial activity against Salmonella typhimurium ATCC 13311 assessed as bacterial growth inhibition at 250 mg/ml after overnight incubation by spot-on-lawn assay. The following applies: Salmonella enterica subsp. enterica serovar Typhimurium. It is filed as functional, organism-based. In outline:
as §1

The test system of test [13] is Escherichia coli. The test is described as follows: Antibacterial activity against Escherichia coli ATCC 25922 assessed as bacterial growth inhibition at 250 mg/ml after overnight incubation by spot-on-lawn assay. It is filed as functional, organism-based. The procedure, abridged: as §1
The test system of test [14] is Acinetobacter baumannii. Put plainly: Antibacterial activity against Acinetobacter baumannii ATCC 19606 assessed as bacterial growth inhibition at 250 mg/ml after overnight incubation by spot-on-lawn assay. It is filed as functional, organism-based. The following applies: ATCC 19606 = CIP 70.34 = JCM 6841. The procedure, abridged: as §1

Structures are written as SMILES. In brackets after ≈: the same amount, converted by molar mass. Activity calls are given as the source filed them. The calls are words filed in the database; no cut-off is given here.

The MIC is the lowest concentration found to suppress growth. With `C[C@H]1N[C@H](CCCCN)C(=O)NNC1=O`, the MIC with Escherichia coli [1] was determined as 31 mg/mL (≈ 145 mM); in the test with Staphylococcus aureus [2] it was 62 mg/mL (≈ 289 mM); with Acinetobacter baumannii [3], 62 mg/mL (≈ 289 mM); in the test on Enterococcus faecalis [4] it was 16 mg/mL (≈ 74.7 mM); in the test with Listeria monocytogenes [5], 16 mg/mL (≈ 74.7 mM); with Salmonella typhimurium [6], 62 mg/mL (≈ 289 mM).

In the case of `C[C@@H]1N[C@H](C)C(=O)NNC1=O`, the minimal inhibitory concentration (MIC) turned out to be 3.2 mg/mL (≈ 20.4 mM) in the test with Escherichia coli [1]; 26 mg/mL (≈ 165 mM) with Staphylococcus aureus [2]; 26 mg/mL (≈ 165 mM) in the test with Enterococcus faecalis [4]; 26 mg/mL (≈ 165 mM) in the test on Listeria monocytogenes [5]; 52 mg/mL (≈ 331 mM) in the test on Pseudomonas aeruginosa [7]; 26 mg/mL (≈ 165 mM) with Salmonella typhimurium [6].

Regarding `C[C@H]1N[C@H](C)C(=O)NNC1=O`, the result in the test on Pseudomonas aeruginosa [8], in the test with Listeria monocytogenes [9], in the test on Enterococcus faecalis [10], in the test on Staphylococcus aureus [11], in the test with Salmonella typhimurium [12] and in the test on Escherichia coli [13] was inactive. The result in the test on Acinetobacter baumannii [14] was inactive.

As for `C[C@H]1N[C@@H](CCCCN)C(=O)NNC1=O`, the MIC in the test on Escherichia coli [1] is 0.49 mg/mL (≈ 2.29 mM); in the test with Staphylococcus aureus [2], 31 mg/mL (≈ 145 mM); with Acinetobacter baumannii [3], 0.98 mg/mL (≈ 4.57 mM); in the test on Enterococcus faecalis [4] it was 62 mg/mL (≈ 289 mM); in the test on Listeria monocytogenes [5], 7.8 mg/mL (≈ 36.4 mM); in the test on Pseudomonas aeruginosa [7] it was 62 mg/mL (≈ 289 mM). The MIC with Salmonella typhimurium [6] is 3.9 mg/mL (≈ 18.2 mM).

Regarding `C[C@@H]1NCC(=O)NNC1=O`, the MIC in the test with Escherichia coli [1] was 2.3 mg/mL (≈ 16.1 mM); with Staphylococcus aureus [2], 75 mg/mL (≈ 524 mM); with Acinetobacter baumannii [3], 19 mg/mL (≈ 133 mM); in the test on Listeria monocytogenes [5] it was 38 mg/mL (≈ 265 mM); in the test on Pseudomonas aeruginosa [7] it was 38 mg/mL (≈ 265 mM); in the test on Salmonella typhimurium [6] it was 19 mg/mL (≈ 133 mM).

Consider `C[C@@H]1N[C@@H](C)C(=O)NNC1=O`, for which the outcome with Pseudomonas aeruginosa [8], in the test with Listeria monocytogenes [9], in the test on Enterococcus faecalis [10], in the test with Staphylococcus aureus [11], in the test on Salmonella typhimurium [12] and in the test with Escherichia coli [13] was inactive. In addition, in the test on Acinetobacter baumannii [14], the outcome was inactive.

Regarding `C[C@H]1NCC(=O)NNC1=O`, the MIC with Escherichia coli [1] amounted to 0.06 mg/mL (≈ 0.419 mM); in the test on Staphylococcus aureus [2] it was 2 mg/mL (≈ 14 mM); in the test on Acinetobacter baumannii [3] it was 0.12 mg/mL (≈ 0.838 mM); in the test with Enterococcus faecalis [4] it was 2 mg/mL (≈ 14 mM); in the test on Listeria monocytogenes [5] it was 2 mg/mL (≈ 14 mM); with Pseudomonas aeruginosa [7] it was 3.9 mg/mL (≈ 27.2 mM). Further, in the test with Salmonella typhimurium [6], the MIC was 0.98 mg/mL (≈ 6.85 mM).
